According to ChEMBL document CHEMBL1250500, “E-2-[3-(3,4-dichlorophenyl)-1-oxo-2-propenyl]-3-methylquinoxaline-1,4-dioxide: a lead antitubercular agent which alters mitochondrial respiration in rat liver” (Eur J Med Chem, 2010):
Calls of active or inactive are those of the source. No cut-off for these calls is given here.

Each compound was assayed on Mycobacterium tuberculosis (assay: Antitubercular activity against Mycobacterium tuberculosis H37Rv ATCC 27294 by microplate alamar blue assay).
Type: functional, organism-based
Method in brief: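 Broth microdilution in BACTEC 12B medium, with Alamar Blue read-out.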

SMILES	IC50	IC90
Cc1c(C(=O)/C=C/c2ccc(Br)cc2)[n+]([O-])c2ccccc2[n+]1[O-]	3.71 µM	> 250 µM
CC(=O)c1c(C)[n+]([O-])c2ccccc2[n+]1[O-] [MEQUINDOX]	6.83 µM	7.89 µM
Cc1c(C(=O)/C=C/c2ccc([N+](=O)[O-])cc2)[n+]([O-])c2ccccc2[n+]1[O-]	> 250 µM	> 250 µM
Cc1c(C(=O)/C=C/c2ccc(Cl)c(Cl)c2)[n+]([O-])c2ccccc2[n+]1[O-]	1.03 µM	1.53 µM
Cc1ccc(/C=C/C(=O)c2c(C)[n+]([O-])c3ccccc3[n+]2[O-])cc1	5.58 µM	9.44 µM
Cc1c(C(=O)/C=C/c2ccccc2)[n+]([O-])c2ccccc2[n+]1[O-]	3.88 µM	6.12 µM
COc1ccc(/C=C/C(=O)c2c(C)[n+]([O-])c3ccccc3[n+]2[O-])cc1	23.1 µM	40.2 µM
Cc1c(C(=O)/C=C/c2ccc(Cl)cc2)[n+]([O-])c2ccccc2[n+]1[O-]	2.64 µM	4.12 µM
COc1cc(/C=C/C(=O)c2c(C)[n+]([O-])c3ccccc3[n+]2[O-])cc(OC)c1OC	6.88 µM	11.9 µM
Cc1c(C(=O)/C=C/c2cccc([N+](=O)[O-])c2)[n+]([O-])c2ccccc2[n+]1[O-]	2.18 µM	2.39 µM
COc1ccc(/C=C/C(=O)c2c(C)[n+]([O-])c3ccccc3[n+]2[O-])cc1OC	9.15 µM	17.2 µM
Cc1c(C(=O)/C=C/c2ccc3c(c2)OCO3)[n+]([O-])c2ccccc2[n+]1[O-]	19.7 µM	35.8 µM
Cc1c(C(=O)/C=C/c2ccc(F)cc2)[n+]([O-])c2ccccc2[n+]1[O-]	5.83 µM	10.7 µM

Species on record: Rattus norvegicus
Assay: Induction of rat liver mitochondria respiration assessed as consumption of oxygen by polarography
Type: functional
Method in brief: (§1)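 Liver mitochondria isolated from a rat anesthetized with isoflurane and decapitated. Oxygen consumption measured polarographically. Compounds tested at 1, 5 and 10 μM, added in 4 μL DMSO. A DMSO-only (4 μL) solvent control was run alongside.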

SMILES	Activity
Cc1c(C(=O)/C=C/c2ccc(Cl)c(Cl)c2)[n+]([O-])c2ccccc2[n+]1[O-]	Dose-dependent effect

Species on record: Rattus norvegicus
Assay: Induction of rat liver mitochondria respiration assessed as consumption of oxygen at 1 to 10 uM by polarography
Type: functional
Method in brief: as §1

SMILES	Activity
CC(=O)c1c(C)[n+]([O-])c2ccccc2[n+]1[O-] [MEQUINDOX]	inactive
